Experimental data taken from PMC7649717 (Analytical chemistry, 2020).
Residue numbers refer to the chain shown, from its start.

Columns and labels:
Experiment in all cases: isothermal titration calorimetry
Conditions in all cases: PBS, 298 K, 30 μM protein; GFP fusion
[1] = molecular target: T1, GFP-RBP(L19A); ribose binding protein (RBP) (Escherichia coli, UniProt P02925, L44A/Q260A)
T1 sequence (P02925 26-296 L44A/Q260A): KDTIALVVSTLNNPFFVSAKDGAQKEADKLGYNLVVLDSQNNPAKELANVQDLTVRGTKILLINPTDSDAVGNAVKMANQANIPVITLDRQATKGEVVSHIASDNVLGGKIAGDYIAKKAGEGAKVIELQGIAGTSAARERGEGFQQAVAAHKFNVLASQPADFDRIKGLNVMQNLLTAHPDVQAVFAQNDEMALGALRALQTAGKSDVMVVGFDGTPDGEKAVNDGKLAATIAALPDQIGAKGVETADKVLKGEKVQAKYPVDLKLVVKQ

[2] = molecular target: T2, GFP-RBP(L19A); ribose binding protein (RBP) (Escherichia coli, UniProt P02925, L44A)
T2 sequence (P02925 26-296 L44A): T1 sequence (P02925 26-296 L44A/Q260A) with A235Q
Method in brief: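 GFP-RBP(L19A) expressed in E. coli BL21(DE3) and Ni-affinity purified with on-column 8 M urea unfolding and refolding to strip endogenous ribose, then size-exclusion in PBS. ITC at 298 K: cell held 30 μM protein in PBS against a deionized water reference; ribose at 10x protein concentration in PBS. Kd came from nonlinear regression fits of the binding isotherms.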

[3] = molecular target: T3, GFP-RBP(L19A); ribose binding protein (RBP) (Escherichia coli, UniProt P02925, L44A/T160A/Q260A)
T3 sequence (P02925 26-296 L44A/T160A/Q260A): T1 sequence (P02925 26-296 L44A/Q260A) with T135A

With `OC1OC[C@@H](O)[C@@H](O)[C@H]1O` (stereo partly drawn) [ribose] the Kd [1] was 10 µM, the Kd [2] was 0.3 ± 0.1 µM and the Kd [3] was 130 µM.
